High-throughput results deposited in PubChem by Broad Institute.
Many of the other results were omitted from the sample, so hits are more common in it than they were.
IDH1 R132H inh – inhibitors of human IDH1 R132H; O75874; IDH1 R132H reductase, diaphorase/resazurin fluorescence, 60 min; inhibition, % at 10 µM; 70,000 compounds, 0.18% hits; AID 624101; in the data active = inhibition above about 34%; inconclusive = no clear call, values can overlap the other calls; inactive = below about 11%;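 also: 0% = DMSO and 100% = no enzyme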
Target sequence (O75874 whole entry R132H): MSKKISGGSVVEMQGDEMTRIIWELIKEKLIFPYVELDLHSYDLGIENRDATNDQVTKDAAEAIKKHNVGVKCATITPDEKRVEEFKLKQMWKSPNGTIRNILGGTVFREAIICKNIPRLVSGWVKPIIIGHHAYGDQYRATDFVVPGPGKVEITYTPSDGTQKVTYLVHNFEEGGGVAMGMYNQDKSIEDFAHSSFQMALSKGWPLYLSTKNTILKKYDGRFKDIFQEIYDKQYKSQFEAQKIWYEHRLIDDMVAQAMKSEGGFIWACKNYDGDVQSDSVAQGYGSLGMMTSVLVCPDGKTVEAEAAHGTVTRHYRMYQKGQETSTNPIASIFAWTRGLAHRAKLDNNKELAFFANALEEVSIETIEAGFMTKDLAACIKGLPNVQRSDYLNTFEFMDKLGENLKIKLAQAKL
T cruzi growth-1 – T. cruzi proliferation inhibition; T. cruzi beta-gal in NIH3T3, GalScreen luminescence, 90 h; inhibition, % at 8.34 µM; 77,000 compounds, 5.9% hits;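 active = mean inhibition above about 93%, with at least 55% of replicates each passing it, limit read from the data, passing the limit was not always enough; inconclusive = only one of those two conditions holds; inactive = neither condition holds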
GASC1 inh – blocks human GASC-1 (KDM4C) demethylase activity; GST-KDM4C 2-372, H3K9me3 peptide, LANCE TR-FRET; inhibition, % at 12.5 µM; Q9H3R0; 96,000 compounds, 0.15% hits;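 active = mean replicate inhibition above about 25%, with at least 55% of replicates also reaching it, limit read from the data, passing the limit was not always enough; inconclusive = only one of those two conditions met; inactive = neither condition met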
Target sequence (Q9H3R0 2-372 limits assumed): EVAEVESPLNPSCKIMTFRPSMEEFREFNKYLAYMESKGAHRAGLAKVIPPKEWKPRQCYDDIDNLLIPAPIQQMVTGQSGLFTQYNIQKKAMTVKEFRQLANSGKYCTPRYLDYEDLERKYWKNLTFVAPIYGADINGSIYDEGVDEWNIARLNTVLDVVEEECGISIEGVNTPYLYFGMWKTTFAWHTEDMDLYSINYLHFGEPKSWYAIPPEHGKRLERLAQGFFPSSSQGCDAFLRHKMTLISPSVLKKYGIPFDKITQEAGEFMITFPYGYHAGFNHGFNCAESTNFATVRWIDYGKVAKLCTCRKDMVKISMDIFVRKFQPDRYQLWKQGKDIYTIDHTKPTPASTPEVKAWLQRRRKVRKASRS
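Material: GST-tagged GASC-1 (JMJD2C) catalytic fragment, aa 2-372 / Quantity: enzyme final amount 10 nM / Medium: HEPES buffer, pH 7.5, plus ascorbate / Doses: one test concentration per compound / Incubation: 30 min reaction, 60 min detection, RT / Measured by: LANCE TR-FRET / Read-out: inhibition from TR-FRET ratio decrease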
T cruzi growth-2 – Trypanosoma cruzi proliferation inhibition. shares compounds with T cruzi growth-1. T. cruzi beta-gal in NIH3T3, GalScreen luminescence, 90 h. inhibition, % at 8.35 µM. 5,600 compounds, 72% hits. AID 651739;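 active = mean replicate inhibition above about 95% and at least 55% of replicates individually reaching it, limit read from the data; inconclusive = only one of the two criteria is met; inactive = neither criterion is met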
T cruzi growth-3 – inhibitors of T. cruzi proliferation; shares compounds with T cruzi growth-1; T. cruzi beta-gal in NIH3T3, GalScreen luminescence, 90 h; inhibition, % at 2.09 µM; 5,600 compounds, 21% hits; AID 651740;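 active = mean inhibition above about 95%, with at least 55% of replicates also reaching it, limit read from the data; inconclusive = meets just one of the two conditions; inactive = meets neither condition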;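 also: plate controls were neutral control median for no effect and positive control median for full effect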
NIH3T3 tox – NIH/3T3 (mouse) viability loss | shares compounds with T cruzi growth-1 | NIH/3T3 viability, CellTiter-Glo ATP luminescence, 90 h | cytotoxicity (signal decrease), % at 8.35 µM | 5,600 compounds, 14% hits;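 active = mean signal decrease across replicates above about 35% based on untreated-well scatter, with enough replicates individually passing, limit read from the data; inconclusive = no rule stated though some were filed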;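 also: 0% = median of neutral control wells and 100% = median of positive control wells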
NIH3T3 tox 2 – kills mouse NIH/3T3 fibroblasts. inhibition, % at 24.9 µM. shares compounds with T cruzi growth-1. NIH/3T3 viability, CellTiter-Glo ATP luminescence, 90 h. 5,600 compounds, 56% hits;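 active = mean loss of cell viability signal at or above a set limit, and enough replicates individually reaching it; inconclusive = meets only the mean limit or only the replicate share; inactive = meets neither condition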;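 also: 0% = median of neutral control wells and 100% = median of positive control wells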
An asterisk follows results filed as active; ? = inconclusive; . = no result shown.

SMILES | IDH1 R132H inh | T cruzi growth-1 | GASC1 inh | T cruzi growth-2 | T cruzi growth-3 | NIH3T3 tox | NIH3T3 tox 2
C[C@H](CO)N1C[C@H](C)[C@@H](CN(C)C)Oc2cc(C#CCC3CCCC3)ccc2S1(=O)=O | -2.6 | ? | -1.1 | 107.3* | 86.0 | 31.0 | 103.3*
CN(C)CCCNC(=O)C[C@@H]1CC[C@H](NS(=O)(=O)c2ccccc2)[C@@H](CO)O1 | 0.5 | 21.6 | 2.4 | . | . | . | .
COc1ccccc1NC(=O)N1CC[C@@H]2[C@H]1c1cc(-c3ccccc3)ccc1N(C)[C@H]2CO | . | 75.3 | -3.6 | . | . | . | .
CC(C)C#Cc1cnc2c(c1)C(=O)N([C@@H](C)CO)C[C@@H](C)[C@@H](CN(C)Cc1cncnc1)O2 | . | -50.2 | -1.0 | . | . | . | .
C[C@@H]1CN([C@@H](C)CO)S(=O)(=O)c2ccc(C#CCN(C)C)cc2O[C@@H]1CN(C)Cc1ccc2c(c1)OCO2 | -0.5 | 84.9 | 2.7 | . | . | . | .
CC(C)C#Cc1ccc([C@@H]2[C@H]3CN(C(=O)c4ccc5c(c4)OCO5)CCCCN3[C@H]2CO)cc1 | . | 39.5 | -0.9 | . | . | . | .
COc1ccc(-c2ccc3c(c2)O[C@@H](CN(C)C(=O)Nc2ccccc2F)[C@@H](C)CN([C@H](C)CO)S3(=O)=O)cc1 | 0.0 | 97.2* | 13.8 | 106.5* | 57.2 | 47.5* | 38.9*
COc1cccc(C(=O)Nc2ccc3c(c2)C(=O)N(C)C[C@H](OC)[C@@H](C)CN(CCc2ccccc2)[C@@H](C)CO3)c1 | 0.3 | 91.3 | -1.1 | . | . | . | .
O=C(Nc1cc(F)ccc1F)N1CCCCN2[C@H](CO)[C@@H](c3ccc(-c4ccncc4)cc3)[C@H]2C1 | . | 57.5 | -0.4 | . | . | . | .
CC(=O)N(C)C[C@@H]1Oc2cc(C#Cc3cccc(F)c3)ccc2S(=O)(=O)N([C@@H](C)CO)C[C@@H]1C | -0.4 | 43.5 | -3.5 | . | . | . | .
C[C@H](CO)N1C[C@H](C)[C@H](CN(C)Cc2cncnc2)Oc2ncc(C#Cc3ccccn3)cc2C1=O | 0.3 | 78.7 | 1.0 | . | . | . | .
O=C(C[C@@H]1CC[C@@H]2[C@H](COC[C@@H](O)CN2S(=O)(=O)c2cccc(Cl)c2)O1)Nc1ccccc1 | . | 25.4 | -0.6 | . | . | . | .
O=C(C[C@@H]1CC[C@H]2[C@@H](COC[C@@H](O)CN2C(=O)c2ccncc2)O1)NCc1ccc(-c2ccccc2)cc1 | . | 116.7* | 0.4 | 11.9 | 14.8 | 0.9 | 18.7
C[C@H](CO)N1C[C@H](C)[C@@H](CN(C)CC2CCOCC2)Oc2cc(C#CC3CC3)ccc2S1(=O)=O | 0.9 | 76.9 | 1.4 | . | . | . | .
O=C(CC1CC1)N1[C@@H](CO)[C@@H](c2ccccc2)C12CN(Cc1cc(F)ccc1F)C2 | . | . | 1.6 | . | . | . | .
COc1ccccc1S(=O)(=O)N(C)C[C@@H]1Oc2cc(C#CCC(C)C)ccc2S(=O)(=O)N([C@@H](C)CO)C[C@@H]1C | 0.7 | ? | 5.8 | 103.5* | 107.2* | -2.7 | 56.4*
CCCNC(=O)N1C[C@@H]2[C@H](c3ccccc31)[C@@H](CO)N2C(=O)Nc1ccccc1F | . | -3.2 | 0.3 | . | . | . | .
C[C@H](CO)N1C[C@H](C)[C@H](CN(C)C(=O)Nc2ccccc2)Oc2c(NC(=O)Nc3cccc4ccccc34)cccc2C1=O | 0.3 | 110.0* | 1.2 | 107.3* | 80.8 | 8.1 | 41.4*
CO[C@@H]1CN(C)C(=O)c2cc(NC(=O)C3CCCC3)ccc2OC[C@@H](C)N(CCC(F)(F)F)C[C@@H]1C | -0.1 | 1.4 | 4.6 | . | . | . | .
COCC(=O)N1CCCCN2[C@@H](CO)[C@H](c3ccc(C#Cc4ccccc4)cc3)[C@@H]2C1 | . | 97.2* | -1.0 | ? | 10.4 | 32.9 | 62.1*
COc1ccc(NC(=O)Nc2ccc3c(c2)CC(=O)N([C@@H](C)CO)C[C@@H](C)[C@@H](CN(C)S(=O)(=O)c2cn(C)cn2)O3)cc1 | -0.9 | -18.4 | 1.8 | . | . | . | .
O=C(c1cccc(F)c1)N1CC[C@@H]2[C@@H](CO)Nc3ccc(-c4cccc(F)c4)cc3[C@@H]21 | . | 15.7 | -2.2 | . | . | . | .
C[C@@H]1CCCCO[C@H](CN(C)C(=O)Nc2ccc3c(c2)OCO3)[C@H](C)CN([C@@H](C)CO)C(=O)c2cc(NC(=O)C3CCCCC3)ccc2O1 | -1.4 | 25.9 | -0.8 | . | . | . | .
CC(C)CC#Cc1ccc2c(c1)O[C@H](CN(C)C(=O)NC1CCCC1)[C@@H](C)CN([C@@H](C)CO)S2(=O)=O | -0.4 | 125.2* | -1.5 | 102.6* | 81.1 | 5.8 | 102.6*
COCC(=O)Nc1ccc2c(c1)OC[C@@H](C)N(Cc1cc(F)ccc1F)C[C@H](C)[C@@H](OC)CN(C)C2=O | 0.0 | 106.5* | 1.6 | 74.0 | 25.8 | 20.5 | 24.0
SMILES | IDH1 R132H inh | T cruzi growth-1 | GASC1 inh | T cruzi growth-2 | T cruzi growth-3 | NIH3T3 tox | NIH3T3 tox 2
CC(C)C(=O)Nc1ccc2c(c1)C(=O)N(C)[C@@H]1CC[C@@H](CC(=O)O)O[C@H]1CO2 | . | 13.6 | -2.7 | . | . | . | .
CCC(=O)NC[C@@H]1[C@@H](c2ccc(C3=CCCCC3)cc2)[C@@H](CO)N1C(=O)C1CC1 | . | . | 1.3 | . | . | . | .
O=C(C1CCCC1)N1CC[C@@H]2[C@@H](CO)Nc3ccc(-c4cccc(F)c4)cc3[C@@H]21 | . | . | 2.3 | . | . | . | .
COc1cccc(NC(=O)N(C)C[C@@H]2Oc3cc(-c4ccccc4F)ccc3S(=O)(=O)N([C@@H](C)CO)C[C@@H]2C)c1 | . | 87.5 | . | . | . | . | .
CCC(=O)N1CC2(C1)[C@H](c1ccccc1)[C@@H](CO)N2CC1CCCC1 | . | . | -0.7 | . | . | . | .
Cc1noc(C)c1S(=O)(=O)N(C)C[C@@H]1Oc2ccc(NC(=O)NC3CCCCC3)cc2CC(=O)N([C@H](C)CO)C[C@@H]1C | 3.9 | 14.4 | 0.6 | . | . | . | .
O=C(C[C@@H]1CC[C@@H]2[C@H](COC[C@H](O)CN2CC2CCCCC2)O1)NCc1ccc(F)cc1 | . | ? | -0.5 | 31.0 | -18.8 | -5.6 | 15.8
O=C(C[C@H]1CC[C@@H]2[C@H](COC[C@@H](O)CN2C(=O)Nc2ccc(Cl)c(Cl)c2)O1)NCc1ccc(Cl)c(Cl)c1 | . | 98.3* | -0.8 | 88.3 | 101.6* | 31.5 | 106.3*
CC(C)NC(=O)N1[C@H](C#N)[C@@H](c2ccc(C#CC3CCCCC3)cc2)[C@@H]1CO | . | 96.3* | 1.2 | 96.4* | 113.1* | -1.6 | 104.7*
Cc1ccc(S(=O)(=O)N(C)C[C@H]2Oc3ncc(-c4ccccc4)cc3C(=O)N([C@H](C)CO)C[C@H]2C)cc1 | 0.3 | 32.6 | -3.4 | . | . | . | .
CN(C)CC(=O)N1CC[C@@H]2[C@H](CO)Nc3ccc(-c4ccc(C(=O)N(C)C)cc4)cc3[C@@H]21 | . | 60.4 | 0.1 | . | . | . | .
COc1ccc(NC(=O)Nc2ccc3c(c2)[C@@H]2C[C@@H](CC(=O)NCCc4ccccc4)O[C@H](CO)[C@@H]2O3)cc1 | 0.0 | 132.8* | -9.2 | 104.6* | 64.1 | -16.6 | -4.6
C[C@@H]1CN([C@H](C)CO)C(=O)c2cc(NC(=O)Nc3ccc(F)cc3)ccc2O[C@H]1CN(C)S(=O)(=O)c1ccc(F)cc1 | . | 3.6 | -0.3 | . | . | . | .
CCCC#Cc1ccc2c(c1)O[C@@H](CN(C)C(=O)NCCC)[C@@H](C)CN([C@H](C)CO)S2(=O)=O | -0.5 | 40.2 | 0.1 | . | . | . | .
